These results are taken from ChEMBL document CHEMBL1921672, “Design, synthesis, and qualitative structure-activity evaluations of novel β-secretase inhibitors as potential Alzheimer's drug leads” (J Med Chem, 2011).

Data set [1] deals with T1, Beta-secretase 1 (Homo sapiens, UniProt P56817). The data set can be described thus: Inhibition of BACE1 in human H4 cells expressing APP Swedish K595N and M596L double mutant assessed as inhibition of amyloid beta (1 to 40) production after 24 hrs by whole cell assay. The class given is cell-based. The conditions noted are these: pooled result: one value given for 2 cell lines, strains, targets or settings. An outline of the steps:
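H4 neuroglioma cells carrying human APP K595N/M596L, seeded at 2 × 10⁵ cells/well and grown 24 h, then given increasing compound concentrations overnight (1% DMSO negative control). Medium Aβ40 or Aβ42 measured by sandwich immunoassay: biotinylated 4G8 plus C-terminal-specific rabbit antibodies, electrochemiluminescence read-out. Viability checked by MTT (0.5 mg/mL, 3 h, 570 nm). EC50 as mean of ≥3 experiments ± SD.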

The target in data set [2] is T2, Beta-secretase 2 (Homo sapiens, UniProt Q9Y5Z0). Nature of the data set: Inhibition of BACE2 expressing APP Swedish mutant using rhodamine-labeled EVNLDAEFK-quencher as substrate after 60 mins by Michaelis-Menten equation. An outline of the steps:
(§1)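 Same FRET set-up (750 nM peptide substrate, KM 20 μM, 1 U/mL enzyme, pH 4.5 acetate, 60 min, 25 °C). Apparent KI derived from steady-state rates with and without inhibitor (vI, v0), then converted to absolute KI by correcting for substrate concentration and KM.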

For data set [3], the target named is T1, Beta-secretase 1. Nature of the data set: Inhibition of BACE1 expressing APP Swedish mutant using rhodamine-labeled EVNLDAEFK-quencher as substrate after 60 mins by Michaelis-Menten equation. An outline of the steps: as §1
The target of data set [4] is T1, Beta-secretase 1. The data set can be described thus: Inhibition of BACE1 expressing APP Swedish mutant using rhodamine-labeled EVNLDAEFK-quencher as substrate after 60 mins by FRET analysis.
For data set [5], the target named is T2, Beta-secretase 2. The data set can be described thus: Inhibition of BACE2 expressing APP Swedish mutant using rhodamine-labeled EVNLDAEFK-quencher as substrate after 60 mins by FRET analysis.
Data set [6] in a line: Aqueous solubility of the compound. To be noted: water. The class given is physicochemical. An outline of the steps:
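Solubility estimated by HPLC. Salt sonicated 48 h in water, filtered through 0.45 μm, injected after a five-point calibration (1.44–18.0 mg/mL standards in acetonitrile/methanol 50:50 v/v; least-squares linear fit; triplicate injections). Reversed-phase C18 column, UV detection at 280 nm. Solubility taken where recovery began to fall with rising concentration.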

Data set [7] in a line: Selectivity ratio of IC50 for BACE2 to IC50 for BACE1.

SMILES strings stand for the structures.

T1 sequence (P56817 whole entry): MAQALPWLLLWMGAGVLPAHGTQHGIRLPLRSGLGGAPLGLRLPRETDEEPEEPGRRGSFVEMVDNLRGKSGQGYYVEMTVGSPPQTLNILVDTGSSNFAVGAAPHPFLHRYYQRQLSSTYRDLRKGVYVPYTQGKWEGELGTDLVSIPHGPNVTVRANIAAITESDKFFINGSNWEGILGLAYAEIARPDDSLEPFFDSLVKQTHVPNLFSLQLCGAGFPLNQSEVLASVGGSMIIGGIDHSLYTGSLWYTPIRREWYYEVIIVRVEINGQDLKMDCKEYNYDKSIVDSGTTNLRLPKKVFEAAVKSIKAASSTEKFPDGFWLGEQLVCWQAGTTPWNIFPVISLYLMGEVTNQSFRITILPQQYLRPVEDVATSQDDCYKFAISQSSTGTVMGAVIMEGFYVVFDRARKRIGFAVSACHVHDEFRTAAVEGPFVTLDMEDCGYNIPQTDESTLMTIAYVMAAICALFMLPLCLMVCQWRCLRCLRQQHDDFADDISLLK
T2 sequence (Q9Y5Z0 63-518 limits assumed, stated change not applied): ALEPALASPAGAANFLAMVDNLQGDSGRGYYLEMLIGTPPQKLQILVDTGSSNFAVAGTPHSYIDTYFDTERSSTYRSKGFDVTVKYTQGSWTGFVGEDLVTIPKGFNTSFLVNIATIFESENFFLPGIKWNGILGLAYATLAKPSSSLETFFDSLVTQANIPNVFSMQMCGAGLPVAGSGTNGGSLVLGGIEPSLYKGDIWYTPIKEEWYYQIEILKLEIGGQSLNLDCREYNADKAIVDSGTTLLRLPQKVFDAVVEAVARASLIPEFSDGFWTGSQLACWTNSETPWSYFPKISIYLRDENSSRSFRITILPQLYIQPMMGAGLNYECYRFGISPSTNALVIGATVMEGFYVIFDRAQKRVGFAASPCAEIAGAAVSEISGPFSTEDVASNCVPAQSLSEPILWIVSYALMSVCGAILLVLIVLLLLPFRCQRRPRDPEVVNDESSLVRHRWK

As for `C[C@H](NC(=O)c1cc(-c2nc(-c3ccccc3)c[nH]2)cc(N(C)S(C)(=O)=O)c1)c1ccccc1`, the EC50 in data set [1] worked out at 450 nM. The Ki in data set [2] came to 1730 nM; in data set [3], 304 nM. The figures for the IC50 in data set [4] and in data set [5] were 315 nM and 1790 nM, respectively.
The corresponding values for `Fc1ccc2nc(-c3cccc(-c4cn5ccccc5n4)c3)[nH]c2c1` are 120 nM, 3080 nM, 34 nM, 35 nM and 3170 nM.
The corresponding values for `COc1ccc2nc(-c3cccc(-c4cn5ccccc5n4)c3)[nH]c2c1` are 30 nM, 3220 nM, 25 nM, 26 nM and 3320 nM.
Regarding `CC(C)(C)Nc1c(-c2cccc(-c3nc4ccccc4[nH]3)c2)nc2ccccn12`, the Ki in data set [2] came out at 3670 nM; in data set [3] it was 495 nM. Moreover, the values for the IC50 in data set [4] and in data set [5] were 514 nM and 3780 nM, respectively.
`Cl.Fc1ccc2nc(-c3cccc(-c4cn5ccc(F)cc5n4)c3)[nH]c2c1` came in with a solubility in data set [6] of 10000 µg/mL.
In the case of `COc1cccc(-c2c[nH]c(-c3cc(C(=O)N[C@@H](C)c4ccccc4)cc(N(C)S(C)(=O)=O)c3)n2)c1`, in data set [1], the EC50 worked out at 179 nM. Besides, the Ki is 2280 nM in data set [2] and 62 nM in data set [3]. The IC50 is 77 nM in data set [4] and 2350 nM in data set [5].
As for `COc1ccc2nc(-c3cccc(-c4nc5ccccn5c4NC(C)(C)C)c3)[nH]c2c1`, the EC50 in data set [1] is 310 nM. In addition, in data set [7], the Ratio IC50 stood at 23. Also, the Ki in data set [2] was 4000 nM; in data set [3], 253 nM. The IC50 was found to be 178 nM in data set [4] and 4120 nM in data set [5].
In the case of `CC(C)(C)Nc1c(-c2ccc(-c3nc4ccc(F)cc4[nH]3)cc2)nc2ccccn12`, the Ki in data set [2] came to 3620 nM; in data set [3] it was 2390 nM. Besides, the IC50 came to 2480 nM in data set [4] and 3720 nM in data set [5].
Take `Fc1ccc2nc(-c3cccc(-c4cn5ccc(F)cc5n4)c3)[nH]c2c1` [listing 1 of 2 here]: the EC50 in data set [1] was 37 nM. The Ki in data set [2] is 3570 nM; in data set [3], 17 nM. The results for the IC50 in data set [4] and in data set [5] were 18 nM and 3670 nM, respectively.
In the case of `C[C@H](NC(=O)c1cc(-c2nc3cc(F)ccc3[nH]2)cc(N(C)S(C)(=O)=O)c1)c1ccccc1`, the EC50 in data set [1] was found to be 230 nM. Also, in data set [7], the Ratio IC50 was found to be 5. The Ki in data set [2] is 2070 nM; in data set [3], 758 nM. Moreover, the IC50 was 786 nM in data set [4] and 2130 nM in data set [5].
In the case of `C[C@H](NC(=O)c1cc(-c2ncc(-c3cccc(F)c3)[nH]2)cc(N(C)S(C)(=O)=O)c1)c1ccccc1`, the Ki was 1820 nM in data set [2] and 180 nM in data set [3]. Besides, the IC50 in data set [4] was determined as 187 nM; in data set [5], 1870 nM.
Turning to `Fc1ccc2nc(-c3cccc(-c4cn5ccc(F)cc5n4)c3)[nH]c2c1` [listing 2 of 2 here], the Ratio IC50 in data set [7] came to 204.
Still for that read-out and setting: then `COc1cccc(-c2cnc(-c3cc(C(=O)N[C@@H](C)c4ccccc4)cc(N(C)S(C)(=O)=O)c3)[nH]2)c1`, with 30.
As to `c1cc(-c2cn3ccccc3n2)cc(-c2nc3ccccc3[nH]2)c1`, the EC50 in data set [1] was 1550 nM. The Ki in data set [2] was 3780 nM; in data set [3], 926 nM. Besides, the IC50 was 961 nM in data set [4] and 3890 nM in data set [5].
As to `CC(C)(C)Nc1c(-c2ccc(-c3nc4ccccc4[nH]3)cc2)nc2ccccn12`, the Ki in data set [2] came to 5510 nM; in data set [3], 5310 nM. Besides, the figures for the half-inhibitory concentration (IC50) in data set [4] and in data set [5] were 5510 nM and 5680 nM, respectively.
With `COc1ccc2nc(-c3ccc(-c4nc5ccccn5c4NC(C)(C)C)cc3)[nH]c2c1`, the EC50 in data set [1] came to 2410 nM. The Ratio IC50 in data set [7] was 1.3. Moreover, the Ki was found to be 2810 nM in data set [2] and 2160 nM in data set [3]. The IC50 worked out at 2240 nM in data set [4] and 2900 nM in data set [5].
Turning to `CC(C)(C)Nc1c(-c2cccc(-c3nc4ccc(F)cc4[nH]3)c2)nc2ccccn12`, the EC50 in data set [1] worked out at 930 nM. The Ki in data set [2] amounted to 4110 nM; in data set [3], 301 nM. For the same compound, the IC50 in data set [4] was 312 nM; in data set [5], 4230 nM.
Regarding `COc1ccc2[nH]c(-c3cc(C(=O)N[C@@H](C)c4ccccc4)cc(N(C)S(C)(=O)=O)c3)nc2c1`, the Ratio IC50 in data set [7] turned out to be 5. Moreover, the Ki was 2350 nM in data set [2] and 525 nM in data set [3]. Also, the results for the IC50 in data set [4] and in data set [5] were 545 nM and 2420 nM, respectively.
`C[C@H](NC(=O)c1cc(-c2nc3ccccc3[nH]2)cc(N(C)S(C)(=O)=O)c1)c1ccccc1`: the Ki in data set [2] is 2070 nM; in data set [3], 1040 nM. The IC50 in data set [4] worked out at 1080 nM; in data set [5] it was 2130 nM.

The EC50 is the concentration that produces a half-maximal response. Broadly, the IC50 is the midpoint of a concentration-inhibition curve. The low end stands for inhibition by little substance, the high end for a need for much substance. Broadly, the solubility is the dissolved amount per volume that the medium holds. Higher therefore signals a readily soluble substance.
